Reference: ChEMBL document CHEMBL4229344 (Eur J Med Chem, 2018)

What was measured:
[1] = tested on: ALK tyrosine kinase receptor (Homo sapiens), Q9UM73 [L1196M]; experiment: Binding affinity to wild-type human partial length ALK L1196M mutant (I1088 to E1409 residues) expressed in mammalian expression system assessed as residual binding level at 1 uM by Kinomescan method relative to control
Method in brief: (§1)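 Single-concentration KINOMEscan (DiscoverX) binding screen at 1 μM against a panel of 468 purified kinases and mutants. The read-out is binding relative to control.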

[2] = target: 5'-AMP-activated protein kinase catalytic subunit alpha-1 (Homo sapiens) (UniProt Q13131); experiment: Binding affinity to wild-type human partial length AMPK alpha1 (M1 to E306 residues) expressed in bacterial expression system assessed as residual binding level at 1 uM by Kinomescan method relative to control
Sequence of 5'-AMP-activated protein kinase catalytic subunit alpha-1 (Homo sapiens) (Q13131 whole entry, looked up, the tested form may be a part): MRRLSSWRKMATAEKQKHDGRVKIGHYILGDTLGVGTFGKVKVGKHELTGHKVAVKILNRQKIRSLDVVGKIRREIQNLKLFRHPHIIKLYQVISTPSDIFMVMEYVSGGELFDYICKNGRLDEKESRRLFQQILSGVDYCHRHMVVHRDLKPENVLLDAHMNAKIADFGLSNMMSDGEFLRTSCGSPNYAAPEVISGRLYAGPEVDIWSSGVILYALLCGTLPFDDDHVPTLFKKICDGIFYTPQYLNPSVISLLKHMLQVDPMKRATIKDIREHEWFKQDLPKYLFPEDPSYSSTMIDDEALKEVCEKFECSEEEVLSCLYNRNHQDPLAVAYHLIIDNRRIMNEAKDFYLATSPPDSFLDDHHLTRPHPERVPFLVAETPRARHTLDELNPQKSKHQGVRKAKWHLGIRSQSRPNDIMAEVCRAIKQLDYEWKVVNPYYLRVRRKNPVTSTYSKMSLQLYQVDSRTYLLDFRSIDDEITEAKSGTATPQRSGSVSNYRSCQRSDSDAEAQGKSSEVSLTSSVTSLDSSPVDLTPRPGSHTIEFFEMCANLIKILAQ
Method in brief: (§2)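 Kinome-wide competition binding screen against a panel of 468 purified kinases/mutants, with the test compound at a single concentration of 1 μM. Read-out is the relative binding activity of each kinase in the presence of compound.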

[3] = target: Mitotic checkpoint serine/threonine-protein kinase BUB1 (Homo sapiens) (UniProt O43683); experiment: Binding affinity to wild-type human partial length BUB1 (Q724 to K1085 residues) expressed in mammalian expression system assessed as residual binding level at 1 uM by Kinomescan method relative to control
[4] = target: Calcium/calmodulin-dependent protein kinase kinase 2 (Homo sapiens) (UniProt Q96RR4); experiment: Binding affinity to wild-type human partial length CAMKK2 (D65 to V471 residues) expressed in bacterial expression system assessed as residual binding level at 1 uM by Kinomescan method relative to control; method in brief: as §2
Sequence of Calcium/calmodulin-dependent protein kinase kinase 2 (Homo sapiens) (Q96RR4 2-588 limits assumed): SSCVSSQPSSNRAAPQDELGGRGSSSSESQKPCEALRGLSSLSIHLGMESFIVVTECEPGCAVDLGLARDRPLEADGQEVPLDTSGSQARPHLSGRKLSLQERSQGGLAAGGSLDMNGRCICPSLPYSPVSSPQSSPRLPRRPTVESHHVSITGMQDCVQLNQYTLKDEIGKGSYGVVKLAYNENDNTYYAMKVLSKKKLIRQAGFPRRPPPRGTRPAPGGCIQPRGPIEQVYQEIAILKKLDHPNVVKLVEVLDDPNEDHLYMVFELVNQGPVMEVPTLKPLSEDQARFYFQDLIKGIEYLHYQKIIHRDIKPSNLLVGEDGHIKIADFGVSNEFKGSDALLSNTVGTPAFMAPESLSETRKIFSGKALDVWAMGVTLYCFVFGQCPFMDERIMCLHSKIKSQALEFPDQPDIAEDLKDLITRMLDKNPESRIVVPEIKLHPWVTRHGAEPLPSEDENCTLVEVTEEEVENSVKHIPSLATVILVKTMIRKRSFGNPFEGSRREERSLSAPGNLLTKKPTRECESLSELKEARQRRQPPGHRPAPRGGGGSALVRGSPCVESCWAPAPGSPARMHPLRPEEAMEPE

[5] = target: Cyclin-dependent kinase 8 (Homo sapiens) (UniProt P49336); experiment: Binding affinity to wild-type human partial length CDK8 (M1 to T360 residues) expressed in bacterial expression system assessed as residual binding level at 1 uM by Kinomescan method relative to control
Sequence of Cyclin-dependent kinase 8 (Homo sapiens) (P49336 whole entry, the tested form may be a part): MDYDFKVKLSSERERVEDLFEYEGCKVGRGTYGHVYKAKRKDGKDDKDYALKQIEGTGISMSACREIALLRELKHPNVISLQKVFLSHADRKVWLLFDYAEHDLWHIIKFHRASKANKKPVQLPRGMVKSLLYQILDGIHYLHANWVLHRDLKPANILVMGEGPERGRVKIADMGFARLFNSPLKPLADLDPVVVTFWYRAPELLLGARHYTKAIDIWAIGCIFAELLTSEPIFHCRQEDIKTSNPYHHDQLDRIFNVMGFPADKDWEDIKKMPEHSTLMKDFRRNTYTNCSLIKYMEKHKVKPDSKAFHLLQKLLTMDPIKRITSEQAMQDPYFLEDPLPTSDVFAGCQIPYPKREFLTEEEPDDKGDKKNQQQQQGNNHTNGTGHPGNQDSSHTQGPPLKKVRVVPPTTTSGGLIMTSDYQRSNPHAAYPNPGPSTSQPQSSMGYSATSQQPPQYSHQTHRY

[6] = target: Vascular endothelial growth factor receptor 3 (Homo sapiens) (UniProt P35916); experiment: Binding affinity to wild-type human partial length FLT4 (E821 to E1196 residues) expressed in bacterial expression system assessed as residual binding level at 1 uM by Kinomescan method relative to control
Sequence of Vascular endothelial growth factor receptor 3 (Homo sapiens) (P35916 whole entry, the tested form may be a part): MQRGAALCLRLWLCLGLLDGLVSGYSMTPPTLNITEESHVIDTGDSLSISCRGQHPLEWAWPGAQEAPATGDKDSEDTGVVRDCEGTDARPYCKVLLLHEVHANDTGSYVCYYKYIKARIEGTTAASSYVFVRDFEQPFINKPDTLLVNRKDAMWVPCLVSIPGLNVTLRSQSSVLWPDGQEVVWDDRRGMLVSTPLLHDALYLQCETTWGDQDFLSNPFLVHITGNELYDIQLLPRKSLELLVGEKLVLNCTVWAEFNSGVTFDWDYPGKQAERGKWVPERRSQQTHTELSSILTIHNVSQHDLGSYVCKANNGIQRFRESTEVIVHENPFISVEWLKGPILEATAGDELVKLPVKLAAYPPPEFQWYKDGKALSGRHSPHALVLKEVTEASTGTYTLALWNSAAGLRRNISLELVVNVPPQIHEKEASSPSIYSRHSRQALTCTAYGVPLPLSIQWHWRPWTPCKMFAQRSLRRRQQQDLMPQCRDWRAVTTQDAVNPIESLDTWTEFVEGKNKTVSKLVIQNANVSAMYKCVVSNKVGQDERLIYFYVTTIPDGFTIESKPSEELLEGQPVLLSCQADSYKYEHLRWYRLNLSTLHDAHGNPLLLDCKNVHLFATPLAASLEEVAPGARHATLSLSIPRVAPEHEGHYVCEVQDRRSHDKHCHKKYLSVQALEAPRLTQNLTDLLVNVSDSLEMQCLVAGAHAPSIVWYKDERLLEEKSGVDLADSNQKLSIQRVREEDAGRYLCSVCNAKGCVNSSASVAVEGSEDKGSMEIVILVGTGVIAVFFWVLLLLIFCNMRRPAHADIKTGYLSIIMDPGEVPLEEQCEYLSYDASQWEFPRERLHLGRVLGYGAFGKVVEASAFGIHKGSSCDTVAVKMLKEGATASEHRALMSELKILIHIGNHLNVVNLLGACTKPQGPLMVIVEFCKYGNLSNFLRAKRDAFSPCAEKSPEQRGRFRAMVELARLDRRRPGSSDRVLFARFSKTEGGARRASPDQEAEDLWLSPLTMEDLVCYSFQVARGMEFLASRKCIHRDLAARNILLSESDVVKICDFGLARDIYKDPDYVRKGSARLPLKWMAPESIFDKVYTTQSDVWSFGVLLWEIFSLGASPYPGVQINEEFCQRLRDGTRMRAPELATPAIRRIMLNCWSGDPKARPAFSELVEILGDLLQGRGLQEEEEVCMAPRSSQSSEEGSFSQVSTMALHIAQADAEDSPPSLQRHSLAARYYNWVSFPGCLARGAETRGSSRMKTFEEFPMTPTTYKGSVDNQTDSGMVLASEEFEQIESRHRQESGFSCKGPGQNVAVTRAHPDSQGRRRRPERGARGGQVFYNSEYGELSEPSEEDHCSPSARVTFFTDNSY

[7] = target: Serine/threonine-protein kinase LATS2 (Homo sapiens) (UniProt Q9NRM7); experiment: Binding affinity to wild-type human partial length LATS2 (Q641 to V1088 residues) expressed in mammalian expression system assessed as residual binding level at 1 uM by Kinomescan method relative to control
[8] = target: Tyrosine-protein kinase Lck (Homo sapiens) (UniProt P06239); experiment: Binding affinity to wild-type human partial length LCK (R207 to P509 residues) expressed in bacterial expression system assessed as residual binding level at 1 uM by Kinomescan method relative to control
[9] = target: MAP/microtubule affinity-regulating kinase 3 (Homo sapiens) (UniProt P27448); experiment: Binding affinity to wild-type human full length MARK3 (M1 to L729 residues) expressed in bacterial expression system assessed as residual binding level at 1 uM by Kinomescan method relative to control
Method in brief: (§3)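 KINOMEscan competition binding against 468 purified kinases/mutants, test compound at 1 µM; residual binding relative to control.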

[10] = target: Dual specificity mitogen-activated protein kinase kinase 3 (Homo sapiens) (UniProt P46734); experiment: Binding affinity to wild-type human full length MEK3 (M1 to S318 residues) expressed in mammalian expression system assessed as residual binding level at 1 uM by Kinomescan method relative to control; method in brief: as §1
Sequence of Dual specificity mitogen-activated protein kinase kinase 3 (Homo sapiens) (P46734 whole entry, the tested form may be a part): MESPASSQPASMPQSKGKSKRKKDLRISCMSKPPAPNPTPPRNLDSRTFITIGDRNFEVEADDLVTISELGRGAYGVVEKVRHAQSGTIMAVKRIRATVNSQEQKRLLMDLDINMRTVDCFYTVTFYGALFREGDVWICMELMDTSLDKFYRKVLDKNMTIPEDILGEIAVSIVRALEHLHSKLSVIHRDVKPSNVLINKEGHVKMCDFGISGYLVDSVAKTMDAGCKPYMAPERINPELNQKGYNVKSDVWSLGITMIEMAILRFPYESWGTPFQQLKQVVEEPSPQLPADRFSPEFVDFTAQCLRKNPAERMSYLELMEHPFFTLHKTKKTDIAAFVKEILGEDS

[11] = target: Hepatocyte growth factor receptor (Homo sapiens) (UniProt P08581); experiment: Binding affinity to wild-type human partial length MET (D1010 to S1367 residues) expressed in bacterial expression system assessed as residual binding level at 1 uM by Kinomescan method relative to control
Sequence of Hepatocyte growth factor receptor (Homo sapiens) (P08581 whole entry, the tested form may be a part): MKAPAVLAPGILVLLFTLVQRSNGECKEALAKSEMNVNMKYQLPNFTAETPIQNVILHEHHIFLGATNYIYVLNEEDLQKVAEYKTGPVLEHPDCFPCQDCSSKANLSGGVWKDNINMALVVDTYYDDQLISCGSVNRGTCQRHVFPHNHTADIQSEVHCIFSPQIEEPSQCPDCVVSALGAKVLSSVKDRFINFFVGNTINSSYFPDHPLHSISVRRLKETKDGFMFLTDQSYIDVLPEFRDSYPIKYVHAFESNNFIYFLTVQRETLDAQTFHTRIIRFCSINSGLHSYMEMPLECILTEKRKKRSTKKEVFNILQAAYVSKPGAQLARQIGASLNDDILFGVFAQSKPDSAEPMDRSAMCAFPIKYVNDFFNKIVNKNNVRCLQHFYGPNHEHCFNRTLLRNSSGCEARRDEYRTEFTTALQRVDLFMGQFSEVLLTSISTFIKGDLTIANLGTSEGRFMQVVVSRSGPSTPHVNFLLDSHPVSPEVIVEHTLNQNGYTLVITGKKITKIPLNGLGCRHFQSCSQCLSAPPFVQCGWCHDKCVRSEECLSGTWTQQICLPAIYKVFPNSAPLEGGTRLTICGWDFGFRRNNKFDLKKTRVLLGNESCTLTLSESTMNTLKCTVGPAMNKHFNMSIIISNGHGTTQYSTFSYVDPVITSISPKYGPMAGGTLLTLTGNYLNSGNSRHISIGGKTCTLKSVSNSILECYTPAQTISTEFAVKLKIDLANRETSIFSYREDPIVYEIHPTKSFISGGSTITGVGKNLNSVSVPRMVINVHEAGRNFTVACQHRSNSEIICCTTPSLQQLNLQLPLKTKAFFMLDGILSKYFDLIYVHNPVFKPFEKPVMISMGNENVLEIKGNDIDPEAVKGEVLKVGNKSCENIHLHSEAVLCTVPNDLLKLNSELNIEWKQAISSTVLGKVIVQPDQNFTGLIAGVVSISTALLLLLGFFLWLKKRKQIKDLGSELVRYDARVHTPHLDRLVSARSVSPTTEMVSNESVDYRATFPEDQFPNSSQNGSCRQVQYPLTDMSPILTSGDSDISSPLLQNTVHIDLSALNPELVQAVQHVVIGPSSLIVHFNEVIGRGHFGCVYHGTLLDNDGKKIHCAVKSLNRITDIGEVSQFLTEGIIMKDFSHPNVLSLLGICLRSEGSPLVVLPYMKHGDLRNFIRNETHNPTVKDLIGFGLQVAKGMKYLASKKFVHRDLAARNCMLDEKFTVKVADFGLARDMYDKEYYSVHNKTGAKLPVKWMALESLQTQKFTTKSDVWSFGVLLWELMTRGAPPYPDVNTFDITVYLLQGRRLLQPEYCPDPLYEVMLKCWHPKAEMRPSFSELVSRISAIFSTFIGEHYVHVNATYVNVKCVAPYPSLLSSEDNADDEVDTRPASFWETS

[12] = target: Serine/threonine-protein kinase Nek4 (Homo sapiens) (UniProt P51957); experiment: Binding affinity to wild-type human full length NEK4 (M1 to F841 residues) expressed in mammalian expression system assessed as residual binding level at 1 uM by Kinomescan method relative to control; method in brief: as §1
[13] = target: Serine/threonine-protein kinase NIM1 (Homo sapiens) (UniProt Q8IY84); experiment: Binding affinity to wild-type human partial length NIM1 (Q44 to N355 residues) expressed in mammalian expression system assessed as residual binding level at 1 uM by Kinomescan method relative to control
[14] = target: Phosphatidylinositol 5-phosphate 4-kinase type-2 gamma (Homo sapiens) (UniProt Q8TBX8); experiment: Binding affinity to wild-type human partial length PIP5K2C (M1 to A421 residues) expressed in mammalian expression system assessed as residual binding level at 1 uM by Kinomescan method relative to control
Method in brief: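 KINOMEscan competition binding against a panel of 468 purified kinases/mutants, compound tested at 1 μM; readout is relative binding activity versus control.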

[15] = target: cAMP-dependent protein kinase catalytic subunit beta (Homo sapiens) (UniProt P22694); experiment: Binding affinity to wild-type human full length PKAC-beta (M1 to F351 residues) expressed in bacterial expression system assessed as residual binding level at 1 uM by Kinomescan method relative to control; method in brief: as §1
[16] = target: Serine/threonine-protein kinase PLK4 (Homo sapiens) (UniProt O00444); experiment: Binding affinity to wild-type human partial length PLK4 (M1 to S273 residues) expressed in mammalian expression system assessed as residual binding level at 1 uM by Kinomescan method relative to control
[17] = target: Serine/threonine-protein kinase SBK1 (Homo sapiens) (UniProt Q52WX2); experiment: Binding affinity to wild-type human partial length SBK1 (P23 to P348 residues) expressed in mammalian expression system assessed as residual binding level at 1 uM by Kinomescan method relative to control
[18] = target: Serine/threonine-protein kinase 33 (Homo sapiens) (UniProt Q9BYT3); experiment: Binding affinity to wild-type human full length STK33 (M1 to L514 residues) expressed in bacterial expression system assessed as residual binding level at 1 uM by Kinomescan method relative to control; method in brief: as §3
[19] = target: Serine/threonine-protein kinase tousled-like 2 (Homo sapiens) (UniProt Q86UE8); experiment: Binding affinity to wild-type human partial length TLK2 (E424 to N749 residues) expressed in bacterial expression system assessed as residual binding level at 1 uM by Kinomescan method relative to control
[20] = AUC (0 to infinity) in Sprague-Dawley rat at 10 mg/kg, po; assay type: ADME, organism-based; parameters: dose 10 mg/kg, route oral, time infinity; details: in vivo
Method in brief: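 Male Sprague-Dawley rats (6–8 weeks) fasted overnight, dosed IV or orally; compound dissolved in 5% DMSO/40% PEG400/55% saline (dosing solution 1 mg/mL). Blood (~0.2 mL) from jugular vein into heparin; IV sampling 1 min–8 h, oral 5 min–24 h. Plasma separated by centrifugation at 2–8 °C, stored at −80 °C until analysis.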

[21] = tested on: EOL1; experiment: Antitumor activity against human EOL-1 cells engrafted in ip dosed NOD-SCID mouse assessed as reduction of cell density in bone marrow administered 3 weeks post cell inoculation by FACS analysis; assay type: functional, organism-based
Method in brief: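 Daily i.p. dosing started 3 weeks after inoculation at 7.5, 15 or 30 mg/kg/day. Mice monitored daily and euthanized when moribund or at hind-limb paralysis. Bone marrow cells, after red-cell lysis, stained with PE anti-HLA-ABC and counted by flow cytometry.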

`Cc1ccc(NC(=O)c2ccc(CN(CCN(C)C)C(=O)c3cccnc3)cc2)cc1Nc1nccc(-c2cccnc2)n1` showed an Activity [1] of 100%, an Activity [2] of 92% and an Activity [3] of 100%. The Activity [4] was 91%, the Activity [5] was 90% and the Activity [6] was 100%. For the same compound, the Activity [7] was 100%, the Activity [8] was 100% and the Activity [9] was 80%. It also gave an Activity [10] of 98%, an Activity [11] of 90% and an Activity [12] of 100%. For the same compound, the Activity [13] was 100%, the Activity [14] was 37% and the Activity [15] was 77%. It also gave an Activity [16] of 88%, an Activity [17] of 100% and an Activity [18] of 89%. For the same compound, the Activity [19] was 95%, the AUC(0-inf) [20] was 115 ng·h/mL and the Activity [21] was “Dose-dependent effect”.
